Experiment [1] is described as follows: Inhibition of CRAC channel-mediated calcium influx in human Jurkat cells. Format: cell-based. The gist of the method:
(§1)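 Jurkat cells (2 × 10⁶ cells/ml) loaded with 1 µM Fura-2/AM for 45 min at room temperature in HEPES buffer pH 7.4 (NaCl 137, KCl 5.8, MgCl₂ 1, CaCl₂ 2.5, glucose 5, HEPES 10 mM), then washed. Thapsigargin-induced Ca²⁺ influx read by 340/380 nm excitation, 500 nm emission, with cell-free compound fluorescence subtracted. IC50 taken from percent inhibition.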

In experiment [2] the test system is PC-12. The experiment is described as follows: Inhibition of VOC channel-mediated calcium influx in […] PC12-h5 cells at 10 uM. It counts as cell-based. The note with it: Rattus norvegicus. An outline of the steps:
(§2)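 PC12-h5 cells (1 × 10⁶ cells/ml) loaded with 1 µM Fura-2/AM for 45 min at room temperature in HEPES buffer pH 7.4, then washed. Depolarized with 50 mM KCl for 20 min. Intracellular Ca²⁺ measured at the 20 min endpoint from the 340/380 nm excitation ratio (500 nm emission), with compound autofluorescence subtracted.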

In experiment [3] the test system is Jurkat. The experiment is described as follows: Inhibition of PHA-induced IL2 production in human Jurkat T lymphocytes. It counts as functional, cell-based. An outline of the steps: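 Jurkat T cells (5 × 10⁶ cells/ml) stimulated with PHA (20 µg/ml) for 20 h. IL-2 in the supernatant quantified by human IL-2 ELISA.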
Experiment [4] deals with Mus musculus. The experiment is described as follows: Inhibition of trinitrochlorobenzene-induced contact hypersensitivity in 1 hr before pretreated CD1 mouse assessed as ear swelling at 30 mg/kg, po. Format: functional. The gist of the method:
(§3)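 Mice challenged with TNCB on both sides of the ear pinna. Compound given orally 1 h before TNCB exposure, with 0.5% MC vehicle given orally to control animals. Ear thickness measured by dial gauge 24 h after challenge and swelling calculated from the pre-exposure value.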

Experiment [5] concerns Jurkat. The experiment is described as follows: Selectivity ratio of IC50 for VOC channel in […] PC12-h5 cells over IC50 for CRAC channel in human Jurkat cells.
Experiment [6] in a line: Inhibition of VOC channel-mediated calcium influx in […] PC12-h5 cells. It counts as cell-based. The note with it: Rattus norvegicus, PC-12. The gist of the method:
as §2

Experiment [7] has as its system Jurkat. The experiment is described as follows: Inhibition of CRAC channel-mediated calcium influx in human Jurkat cells at 10 uM. It counts as cell-based. An outline of the steps: as §1
The subject of experiment [8] is Mus musculus. As to the kind of experiment: Inhibition of trinitrochlorobenzene-induced contact hypersensitivity in 1 hr before orally pretreated CD1 mouse assessed as ear swelling. Format: functional. The note with it: CD1, po. An outline of the steps:
as §3

Experiment [9] concerns Rattus norvegicus. The experiment is described as follows: Inhibition of ovalbumin-induced airway eosinophilia in BN rat po dosed 1 hr before antigen challenge assessed as number of eosinophils in bronchoalveolar levage fluid after 24 hrs. Format: functional. Conditions: Lung. The gist of the method:
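Sensitized rats were challenged 3 weeks later with aerosolized 1% (w/v) ovalbumin for 15 min. Compound given orally 1 h before exposure. BAL performed 24 h after challenge. Total white cells counted with a blood cell counter. Eosinophils identified morphologically on smears and eosinophil number per animal calculated. ED50 derived.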

The structures appear in SMILES notation. pIC50: −log10 of the molar value.

Here are results for 31 compounds from ChEMBL document CHEMBL1142507, “Novel potent and selective Ca2+ release-activated Ca2+ (CRAC) channel inhibitors. Part 3: synthesis and CRAC channel inhibitory activity of 4'-[(trifluoromethyl)pyrazol-1-yl]carboxanilides” (Bioorg Med Chem, 2008).

The pIC50 is the negative decadic logarithm of the IC50, by convention in mol/L. The inhibition is the change of the read-out against control, counted positive when it falls. As usually defined, the inhibition in vivo is the drop in the measured response relative to a control, in per cent. For `O=C(Nc1ccc(-n2nc(C(F)(F)F)cc2C(F)(F)F)cc1)c1cncc(F)c1`, the pIC50 in experiment [1] was 7.11; in experiment [3], 7.74. Moreover, the inhibition in experiment [2] is 27%. The inhibition in vivo at 30 mg/kg in experiment [4] turned out to be 44%. Besides, the Ratio IC50 in [5] is greater than 130.
As for `Cc1nnsc1C(=O)Nc1ccc(-n2nc(C(F)(F)F)c3c2CCC3)cc1`, the pIC50 in [1] is 6.40; in experiment [6], 5.46. Further, the Ratio IC50 in experiment [5] is 8.8.
`O=C(Nc1ccc(-n2nc(C(F)(F)F)cc2C(F)(F)F)cc1)c1cnccc1O`: the inhibition in experiment [7] came to 21%.
Consider `Cc1nnsc1C(=O)Nc1ccc(-n2nc(C(F)(F)F)cc2C#N)cc1`, for which the negative logarithm of the IC50 (pIC50) in experiment [1] is 6.66. Besides, the inhibition in experiment [2] was 45%. In addition, the Ratio IC50 in [5] is greater than 45.
With `O=C(Nc1ccc(-n2nc(C(F)(F)F)cc2C(F)(F)F)cc1)c1c[nH]cn1`, in [7], the inhibition worked out at 29%.
For `Cc1ccc(C(=O)Nc2ccc(-n3nc(C(F)(F)F)cc3C(F)(F)F)cc2)cn1`, the figures for the pIC50 in [1] and in [3] were 6.66 and 7.03, respectively. Besides, in experiment [2], the inhibition turned out to be 27%. Also, the inhibition in vivo at 30 mg/kg in experiment [4] was found to be 46%. For the same compound, the Ratio IC50 in experiment [5] was greater than 45.
For the compound `Cc1ccncc1C(=O)Nc1ccc(-n2nc(C(F)(F)F)cc2C(F)(F)F)cc1`, the results for the pIC50 in experiment [1] and in experiment [6] were 6.54 and 5.20, respectively. Moreover, the Ratio IC50 in [5] was determined as 20.
`Cc1nnsc1C(=O)Nc1ccc(-n2nc(C(F)(F)F)cc2C)cc1`: the pIC50 was 6.66 in experiment [1] and 7.74 in experiment [3]. Further, the inhibition in experiment [2] was determined as 46%. Moreover, in experiment [4], the inhibition in vivo at 30 mg/kg came to 24%. Also, in experiment [5], the Ratio IC50 is greater than 45.
Regarding `O=C(Nc1ccc(-n2nc(C(F)(F)F)cc2C(F)(F)F)cc1)c1cncs1`, the negative-log IC50 (pIC50) is 6.02 in experiment [1] and 5.00 in experiment [6]. Besides, in [5], the Ratio IC50 came out at 10.
For the compound `O=C(Nc1ccc(-n2nc(C(F)(F)F)cc2C(F)(F)F)cc1)c1ccccn1`, the inhibition in [7] worked out at 14%.
On to `O=C(Nc1ccc(-n2nc(C(F)(F)F)cc2C(F)(F)F)cc1)c1cccnc1Cl`, for which the pIC50 in experiment [1] is 6.62; in experiment [6], 5.35. The Ratio IC50 in experiment [5] amounted to 19.
One may read the ED50 as the dose at which the effect has come halfway, by size or by number of responders. Regarding `Cc1nnsc1C(=O)Nc1ccc(-n2nc(C(F)(F)F)cc2C(F)(F)F)cc1`, the pIC50 in experiment [1] was 6.82; in experiment [6] it was 5.33; in experiment [3], 7.77. Also, in experiment [4], the inhibition in vivo at 30 mg/kg turned out to be 100%. Moreover, the median effective dose (ED50) in [8] amounted to 1.1 mg/kg; in experiment [9] it was 2.4 mg/kg. Besides, the Ratio IC50 in experiment [5] was 31.
For `COc1ncccc1C(=O)Nc1ccc(-n2nc(C(F)(F)F)cc2C(F)(F)F)cc1`, the pIC50 is 6.92 in experiment [1] and 5.54 in [6]. Also, in experiment [5], the Ratio IC50 is 24.
In the case of `O=C(Nc1ccc(-n2nc(C(F)(F)F)cc2C(F)(F)F)cc1)c1cncc(Cl)c1`, the pIC50 in experiment [1] is 6.96; in experiment [3] it was 7.47. Further, the inhibition in experiment [2] was determined as 31%. For the same compound, in [4], the inhibition in vivo at 30 mg/kg was determined as 42%. The Ratio IC50 in experiment [5] was greater than 91.
Consider `Cc1nnsc1C(=O)Nc1ccc(-n2ccc(C(F)(F)F)n2)cc1`, for which the inhibition in experiment [7] is 40%.
In the case of `O=C(Nc1ccc(-n2nc(C(F)(F)F)cc2C(F)(F)F)cc1)c1ccncc1`, the pIC50 is 6.62 in experiment [1], 5.00 in experiment [6] and 7.80 in experiment [3]. Moreover, the inhibition in vivo at 30 mg/kg in experiment [4] worked out at 25%. Moreover, the Ratio IC50 in experiment [5] is 42.
Consider `Cc1nnsc1C(=O)Nc1ccc(-n2nc(C(F)(F)F)cc2Br)cc1`, for which the figures for the pIC50 in experiment [1], in experiment [6] and in experiment [3] were 7.04, 5.59 and 8.23, respectively. The inhibition in vivo at 30 mg/kg in [4] is 8.3%. Further, in experiment [5], the Ratio IC50 stood at 28.
For the compound `O=C(Nc1ccc(-n2nc(C(F)(F)F)cc2C(F)(F)F)cc1)c1cncc(Br)c1`, the pIC50 was 6.82 in experiment [1] and 7.62 in [3]. Also, the inhibition in experiment [2] amounted to 29%. Also, in [4], the inhibition in vivo at 30 mg/kg worked out at 17%. Further, the Ratio IC50 in [5] is greater than 67.
`O=C(Nc1ccc(-n2nc(C(F)(F)F)cc2C(F)(F)F)cc1)c1cccnc1O`: the pIC50 in [1] is 5.48.
For `Cc1ccc(-c2cc(C(F)(F)F)nn2-c2ccc(NC(=O)c3snnc3C)cc2)cc1`, the pIC50 in [1] was 6.14; in [6], 5.60. The Ratio IC50 in experiment [5] was 3.5.
Consider `COc1ccncc1C(=O)Nc1ccc(-n2nc(C(F)(F)F)cc2C(F)(F)F)cc1`, for which the pIC50 was 6.64 in experiment [1] and 5.32 in experiment [6]. Besides, in experiment [5], the Ratio IC50 is 21.
For the compound `Cc1nnsc1C(=O)Nc1ccc(-n2nc(C(F)(F)F)cc2Cl)cc1`, the pIC50 in [1] was 7.09; in [6] it was 5.54; in [3], 7.82. Moreover, the inhibition in vivo at 30 mg/kg in experiment [4] came out at 42%. Further, in [5], the Ratio IC50 is 35.
In the case of `Cc1cc(C)c(C(=O)Nc2ccc(-n3nc(C(F)(F)F)cc3C(F)(F)F)cc2)cn1`, the values for the pIC50 in [1] and in experiment [3] were 6.54 and 7.48, respectively. Besides, the inhibition in experiment [2] is 41%. The inhibition in vivo at 30 mg/kg in [4] amounted to 64%. Moreover, the ED50 in experiment [9] is 1.3 mg/kg. In [5], the Ratio IC50 was greater than 34.
`Cc1cncc(C(=O)Nc2ccc(-n3nc(C(F)(F)F)cc3C(F)(F)F)cc2)c1`: the negative-log IC50 (pIC50) in experiment [1] was 6.68; in experiment [6] it was 5.51. The Ratio IC50 in [5] turned out to be 15.
Turning to `O=C(Nc1ccc(-n2nc(C(F)(F)F)cc2C(F)(F)F)cc1)c1nccs1`, the pIC50 in experiment [1] was 6.34. Further, in [2], the inhibition came to 37%. For the same compound, the Ratio IC50 in experiment [5] was greater than 22.
On to `Nc1cncc(C(=O)Nc2ccc(-n3nc(C(F)(F)F)cc3C(F)(F)F)cc2)c1`, for which the figures for the pIC50 in experiment [1] and in experiment [3] were 6.57 and 6.80, respectively. Besides, the inhibition in experiment [2] came to 14%. The inhibition in vivo at 30 mg/kg in experiment [4] came to 59%. Also, the ED50 in experiment [9] worked out at 4.4 mg/kg. Moreover, the Ratio IC50 in experiment [5] was greater than 37.
With `O=C(Nc1ccc(-n2nc(C(F)(F)F)cc2C(F)(F)F)cc1)c1cccnc1`, the pIC50 in [1] was 6.60; in experiment [3], 7.03. For the same compound, in experiment [2], the inhibition was 30%. In addition, in [4], the inhibition in vivo at 30 mg/kg worked out at 62%. Also, the Ratio IC50 in [5] is greater than 40.
As to `Nc1ccncc1C(=O)Nc1ccc(-n2nc(C(F)(F)F)cc2C(F)(F)F)cc1`, the pIC50 was 6.11 in [1] and 5.62 in experiment [6]. In addition, the Ratio IC50 in experiment [5] stood at 3.1.
Turning to `O=C(Nc1ccc(-n2nc(C(F)(F)F)cc2C(F)(F)F)cc1)c1cnccc1Cl`, the values for the pIC50 in experiment [1], in experiment [6] and in experiment [3] were 6.80, 5.29 and 7.74, respectively. Besides, the inhibition in vivo at 30 mg/kg in experiment [4] was -18%. For the same compound, the Ratio IC50 in experiment [5] stood at 32.
`Cc1ccnc(C)c1C(=O)Nc1ccc(-n2nc(C(F)(F)F)cc2C(F)(F)F)cc1`: the pIC50 in experiment [1] was 5.80.
Turning to `O=C(Nc1ccc(-n2nc(C(F)(F)F)cc2C(F)(F)F)cc1)c1cnccc1C(F)(F)F`, the pIC50 in experiment [1] was 6.37; in experiment [6], 5.70. Also, the Ratio IC50 in experiment [5] is 5.
